Measurements reported in paper PMC6815762 (Drug Design, Development and Therapy, 2019).
Blank lines part the entries; values can stand above or below the molecule they belong to. Peptide text beside a SMILES is read from it.

Assays:
[1] = test system: hCMEC/D3 cells; assay: Tube formation assay on Matrigel; assay type: cell-based, human; conditions: VEGF 10 ng/mL, positive control, 12 hr
[2] = test system: hCMEC/D3 cells; assay: Cell proliferation assay; assay type: cell-based, human; conditions: 48 hr incubation, MTT, 570 nm, p > 0.05
[3] = target: integrin αvβ3 (Homo sapiens, UniProt P05106+P06756); assay: Determination of the dissociation constant by ELISA; assay type: binding
Chain of integrin αvβ3 (Homo sapiens, UniProt P05106+P06756) (P06756 31-1048): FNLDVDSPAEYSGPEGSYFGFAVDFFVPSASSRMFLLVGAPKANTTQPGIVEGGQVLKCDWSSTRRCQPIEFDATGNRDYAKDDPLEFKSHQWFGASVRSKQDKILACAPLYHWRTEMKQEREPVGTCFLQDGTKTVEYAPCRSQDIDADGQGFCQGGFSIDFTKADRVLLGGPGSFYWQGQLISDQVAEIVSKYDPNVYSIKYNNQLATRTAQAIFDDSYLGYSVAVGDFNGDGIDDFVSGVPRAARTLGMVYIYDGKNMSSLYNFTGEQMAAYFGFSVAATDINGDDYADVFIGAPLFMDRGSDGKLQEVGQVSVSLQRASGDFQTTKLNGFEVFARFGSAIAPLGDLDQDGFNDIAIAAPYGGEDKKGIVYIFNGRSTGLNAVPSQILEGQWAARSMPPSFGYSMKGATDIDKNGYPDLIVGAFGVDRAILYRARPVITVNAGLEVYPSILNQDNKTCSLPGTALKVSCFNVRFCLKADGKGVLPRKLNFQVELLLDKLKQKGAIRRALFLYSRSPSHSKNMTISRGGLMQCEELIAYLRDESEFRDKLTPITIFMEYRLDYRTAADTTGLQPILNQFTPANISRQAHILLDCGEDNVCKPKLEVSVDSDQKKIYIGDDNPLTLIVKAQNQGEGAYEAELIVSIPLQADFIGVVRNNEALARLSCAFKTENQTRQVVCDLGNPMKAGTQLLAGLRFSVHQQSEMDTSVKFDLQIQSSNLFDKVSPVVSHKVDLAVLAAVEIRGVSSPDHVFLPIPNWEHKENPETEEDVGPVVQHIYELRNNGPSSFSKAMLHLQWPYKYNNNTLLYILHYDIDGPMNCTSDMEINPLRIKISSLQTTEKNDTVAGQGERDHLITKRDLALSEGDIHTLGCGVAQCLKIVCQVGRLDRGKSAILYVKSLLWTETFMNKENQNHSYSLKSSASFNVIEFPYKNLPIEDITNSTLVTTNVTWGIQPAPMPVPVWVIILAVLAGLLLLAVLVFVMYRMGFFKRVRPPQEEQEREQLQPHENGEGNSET
Chain of integrin αvβ3 (Homo sapiens, UniProt P05106+P06756) (P05106 27-788): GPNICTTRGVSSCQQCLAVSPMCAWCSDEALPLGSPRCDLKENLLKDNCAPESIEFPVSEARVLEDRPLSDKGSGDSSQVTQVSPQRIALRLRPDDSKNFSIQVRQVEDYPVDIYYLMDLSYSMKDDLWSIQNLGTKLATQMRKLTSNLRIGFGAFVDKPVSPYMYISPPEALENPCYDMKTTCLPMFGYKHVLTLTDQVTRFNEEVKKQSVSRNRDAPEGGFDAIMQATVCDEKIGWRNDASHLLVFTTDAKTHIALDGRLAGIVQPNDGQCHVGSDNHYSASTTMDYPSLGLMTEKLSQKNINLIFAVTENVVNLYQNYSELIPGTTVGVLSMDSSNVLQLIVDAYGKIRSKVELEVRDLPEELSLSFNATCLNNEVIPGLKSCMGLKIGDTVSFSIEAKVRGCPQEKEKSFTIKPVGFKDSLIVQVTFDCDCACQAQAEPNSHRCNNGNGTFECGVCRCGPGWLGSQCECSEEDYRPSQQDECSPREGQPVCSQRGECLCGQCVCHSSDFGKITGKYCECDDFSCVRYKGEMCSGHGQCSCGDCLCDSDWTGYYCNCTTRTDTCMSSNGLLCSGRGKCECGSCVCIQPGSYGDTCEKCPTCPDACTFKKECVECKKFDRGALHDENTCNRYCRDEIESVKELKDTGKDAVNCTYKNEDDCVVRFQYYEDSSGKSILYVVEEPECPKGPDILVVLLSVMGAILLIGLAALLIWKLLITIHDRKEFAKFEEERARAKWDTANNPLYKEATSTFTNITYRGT
How it was run: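 Solution-phase ELISA after Friguet. Integrin αvβ3 (serial, 0.5–32 nM) was equilibrated with test peptide (0.5 nM) for 4 hrs at 37°C. The mixture was moved to wells precoated with anti-integrin αvβ3 antibody (1:50) for 1 hr at room temperature, washed, and bound complexes detected by ELISA. Absorbance was taken without receptor (A0) and at each receptor concentration (A). Run in triplicate; Kd from one-site specific binding nonlinear regression.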

[4] = target: integrin αvβ3 (UniProt P06756); assay: ELISA
Chain of integrin αvβ3 (UniProt P06756) (P06756 31-1048, chain 1 of 2): as the sequence (P06756 31-1048) above
Chain of integrin αvβ3 (UniProt P06756) (P05106 27-788, chain 2 of 2, further chain): as the sequence (P05106 27-788) above

Molecule: VEGF
tube formation, result in words [1]: the tube-like structures were developed from clear elongated cell bodies, which connected to form a polygon network

Molecule: N=C(N)NCCC[C@H](NC(=O)[C@@H]1CCCN1C(=O)[C@H](Cc1c[nH]c2ccccc12)NC(=O)[C@H](CCCNC(=N)N)NC(=O)[C@H](Cc1ccccc1)NC(=O)[C@H](CC(=O)O)NC(=O)CNC(=O)[C@@H](N)CCCNC(=N)N)C(=O)O [GCPF] (H-RGDFRWPR-OH)
proliferation inhibition rate ([2]; 1 μg/mL): 0.15%
proliferation inhibition rate ([2]; 10 μg/mL): 13.49%
proliferation inhibition rate ([2]; 100 μg/mL): 3.90%
proliferation inhibition rate ([2]; 1000 μg/mL): 1.98%
Kd [3]: 2.41 ± 0.455 nM

Kd [4]: 2.41 nM
Molecule: RGDFRWPR [GCPF peptide]
